ChEMBL document CHEMBL4613249, “Serendipitous Discovery of Leucine and Methionine Depletion Agents during the Search for Polyamine Transport Inhibitors” (J Med Chem, 2020)
The source made the active and inactive calls.

Tests used:
[1] = molecular target: Large neutral amino acids transporter small subunit 1 (Homo sapiens) (UniProt Q01650); assay: Inhibition of LAT1-mediated [3H]-leucine uptake in human L3.6PL cells at 30 uM and 37 degree C measured after 2 mins by scintillation counter method; format: cell-based
Sequence of Large neutral amino acids transporter small subunit 1 (Homo sapiens) (Q01650 whole entry): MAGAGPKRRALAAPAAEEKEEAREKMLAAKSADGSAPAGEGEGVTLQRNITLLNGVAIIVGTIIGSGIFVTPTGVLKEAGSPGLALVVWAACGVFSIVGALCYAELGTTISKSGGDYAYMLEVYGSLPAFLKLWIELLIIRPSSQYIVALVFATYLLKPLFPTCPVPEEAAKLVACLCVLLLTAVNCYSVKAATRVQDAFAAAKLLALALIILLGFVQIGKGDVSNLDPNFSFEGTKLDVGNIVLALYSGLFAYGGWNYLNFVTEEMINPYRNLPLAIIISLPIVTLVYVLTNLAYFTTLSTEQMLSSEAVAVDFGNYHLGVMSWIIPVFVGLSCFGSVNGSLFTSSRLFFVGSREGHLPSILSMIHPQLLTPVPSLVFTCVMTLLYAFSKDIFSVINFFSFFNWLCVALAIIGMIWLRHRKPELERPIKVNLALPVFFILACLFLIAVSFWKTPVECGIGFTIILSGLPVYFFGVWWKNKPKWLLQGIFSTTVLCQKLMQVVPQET

CHO-K1 [2] = assay: Cytotoxicity against CHOK1 cells assessed as effect on cell growth at 10 uM measured after 48 hrs by MTS assay; format: cell-based, Cricetulus griseus; settings: chinese hamster, cho-k1, 48 h
CHO-K1 [3] = assay: Inhibition of polyamine transporter in DFMO-treated CHOK1 cells assessed as prevention of spermidine entry into cells by measuring rescue of DFMO-induced reduction in cell growth at 1 to 10 uM measured after 48 hrs in presence of amine oxidase suppressor aminoguanidine by MTS assay; format: cell-based; settings: Cricetulus griseus
Summary of the method: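 CHO K1 cells (1000 cells/well) were pre-incubated 24 h with 1 mM aminoguanidine. They were then given fixed DFMO (4.2 mM) and spermidine (1 μM) plus increasing compound doses for 48 h at 37°C. EC50 is the concentration bringing MTS relative growth halfway between the DFMO+Spd and DFMO-only controls. Runs were done twice in triplicate, with SD.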

CHO-K1 [4] = assay: Inhibition of polyamine transporter in CHOK1 cells assessed as rescue of 2.4 uM N-(anthracenylmethyl) homospermidine-induced toxicity by measuring cell growth at 7 uM measured after 48 hrs in presence of amine oxidase suppressor aminoguanidine by MTS assay (reference value: 23%); format: cell-based; parameters: scale not given: the % may be the effect or the level left; settings: Cricetulus griseus
Summary of the method: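 CHO K1 cells (1000 cells/well, aminoguanidine 1 mM preincubation) were given a toxic Ant-44 dose (2.4 μM) with candidate compound at 5 or 7 μM. Cells were incubated 48 h at 37°C, and relative growth versus untreated control was read by MTS.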

CHO-K1 [5] = assay: Cytotoxicity against CHOK1 cells assessed as effect on cell growth at < 7 uM measured after 48 hrs by MTS assay; format: cell-based, Cricetulus griseus; settings: chinese hamster, cho-k1, 48 h
CHO-K1 [6] = assay: Potentiation of 0.5 uM N-(anthracenylmethyl) homospermidine-induced toxicity in CHOK1 cells assessed as increase in Ant-44-induced reduction in cell growth measured after 48 hrs in presence of amine oxidase suppressor aminoguanidine by MTS assay; format: functional, cell-based; settings: Cricetulus griseus
Summary of the method: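 CHO K1 cells were pretreated 24 h with 1 mM aminoguanidine, then given fixed Ant-44 (0.5 μM) plus increasing compound (up to 5 μM) for 48 h at 37°C. MTS growth was read, with EC50 defined as the dose halving growth relative to Ant-44 alone. Runs were done twice in triplicate, with SD.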

L3.6pl [7] = assay: Cytotoxicity against human L3.6PL cells assessed as reduction in cell viability measured after 72 hrs by MTS assay; format: cell-based
Summary of the method: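 L3.6pl cells, 500 cells/well in RPMI 1640 with 10% FBS and 250 μM aminoguanidine, plated overnight. Compound in PBS added, then 72 h at 37°C. MTS absorbance at 490 nm. IC50 is the dose giving 50% relative growth versus untreated control. Run twice in triplicate.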

L3.6pl [8] = assay: Cytotoxicity against human L3.6PL cells assessed as reduction in cell viability at 5 uM measured after 72 hrs by MTS assay; format: cell-based
L3.6pl [9] = assay: Potentiation of 2 uM N-(anthracenylmethyl) homospermidine-induced toxicity in human L3.6PL cells assessed as increase in Ant-44-induced reduction in cell growth measured after 72 hrs in presence of amine oxidase suppressor aminoguanidine by MTS assay; format: functional, cell-based
Summary of the method: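 L3.6pl cells (500 cells/well) were pretreated 24 h with 250 μM aminoguanidine in PBS, then given Ant-44 (2 μM) with increasing compound for 72 h at 37°C. MTS growth was read, with EC50 relative to the Ant-44-only control.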

inhibition [1]	SMILES	Activity (CHO-K1 [2])	inhibition (CHO-K1 [3])	Activity (CHO-K1 [4]) [%]	Activity (CHO-K1 [5])	Activity (CHO-K1 [6])	EC50 (CHO-K1 [6]; CHO-K1, 48 h) [µM]	IC50 (L3.6pl [7]) [µM]	Activity (L3.6pl [8])	EC50 (L3.6pl [9]) [µM]
Active	Nc1cc(COc2c(Cl)cc(C[C@H](N)C(=O)O)cc2Cl)c2oc(-c3ccccc3)nc2c1	–	–	–	–	–	–	–	–	–
–	CC(C)(C)CCN1CCN([C@H](CNCc2ccccc2)Cc2ccccc2)C[C@@H]1Cc1ccccc1	Non-Toxic	inactive	2.1	Non-Toxic	Dose-dependent effect	0.75	11.7	Non-Toxic	3.27
